The full list was thinned out, with hits kept by preference.
INS promoter act – activators of insulin promoter-driven GFP, primary screen, imaging, TRM-6 cells (human fetal islet line), eGFP reporter, cell count; plate-scaled: unstimulated 0, stimulated control 100; activation, % at 2 µM; hit rate 0.81% among 130,000; AID 1296, 2008;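 active = activation at 2 µM above a set limit, confirmed on inspection of the cell images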;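 also: share of cells whose green reporter signal exceeds an intensity cutoff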
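test system = TRM-6 insulin promoter–eGFP reporter cells | benchmarks = stimulated versus unstimulated wells as plate controls | read-out basis = percent cells above green-intensity threshold, converted to percent activation versus plate controls | detection = fixed-cell fluorescence microscopy, eGFP plus Hoechst | incubation = tamoxifen pre-incubation 15 h overnight, then compound exposure 48 h at 37 °C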
The depositor's hits bear a star.

SMILES | INS promoter act
Cc1cc(NC(=O)COC(=O)c2oc3c(ccc4ccccc43)c2C)no1 | 415.4*
COc1cccc(CN(C)CC(=O)NC(=O)NCc2ccccc2)c1 | 7.4
COc1ccc(S(=O)(=O)N(C)CC(=O)N2CCOCC2)cc1Cl | 462.5*
COc1ccc(Cl)cc1NC(=O)CS(=O)(=O)c1cccc2nsnc12 | 7.7
CCC(=O)N1CCc2cc(S(=O)(=O)CCC(=O)Nc3ccc(C)c(F)c3)ccc21 | 0.0
O=C(OCn1ncc(Cl)c(Cl)c1=O)c1ccc(F)cc1 | 242.9*
CC(=O)N(c1ccccc1)c1c(F)c(F)c(F)c(F)c1F | 0.0
CCN(CC)S(=O)(=O)c1ccc(-c2nnc(SCC(=O)N3c4ccccc4CC3C)n2CC)cc1 (stereo unspecified) | -2.8
Cc1cc(NC(=O)CCCS(=O)(=O)c2nc(-c3cccs3)cc(C(F)(F)F)n2)no1 | 0.0
O=C(N/N=C/C1=C(N2CCOCC2)C(=C\c2ccccc2)/CC1)Nc1ccccc1 | 6.5
COc1ccc(N2C(=O)/C(=C/c3cccs3)NC2=S)cc1 | -6.1
CCn1c(CC(=O)Nc2ccc(C)cc2)nnc1SCC(=O)N1CCN(c2ccccc2)CC1 | 188.4
O=C(CSc1nnc(-c2ccco2)n1CC1CCCO1)NC1CCCC1 (stereo unspecified) | -6.9
Cc1ccc(CSCC(=O)Nc2ccc3c(c2)OCO3)cc1 | -5.6
CC(=NCCCn1ccnc1)c1c(O)n(Cc2ccccc2)c(=O)[nH]c1=O | -8.3
CCOC(=O)c1cc(C(C)(C)C)oc1CNC(=O)c1c(C)oc2c1CCCC2 | 493.3*
Cc1ccc(C(=O)COC(=O)CNC(=O)C(c2ccccc2)c2ccccc2)cc1[N+](=O)[O-] | 6.7
Cc1ccc(NC(=O)CSCC#N)cc1 | 82.8*
CN1C(=O)NC(c2ccc(O)cc2)C2=C1CN(c1cccc3ccccc13)C2=O (stereo unspecified) | -9.1
Cc1ccc(-c2csc(NC(=O)C3CC=CCC3C(=O)O)c2C(=O)OC(C)C)cc1 (stereo unspecified) | 2.9
CCOc1ccc(S(=O)(=O)Nc2cccc(OC)c2)cc1 | -6.7
COc1ccc(C(=O)Nc2nc(C)cs2)cc1S(=O)(=O)N1CCCC1 | 221.1*
COc1ccc(C(=O)NCC(=O)OCn2nnc3ccccc3c2=O)cc1OC | 7.1
O=C(/C=C/c1c(Cl)cccc1Cl)NCCc1ccccc1 | 8.6
CCOC(=O)C(NC(=O)c1ccc(OC)cc1)(OCC1(CC)COC1)C(F)(F)F (stereo unspecified) | -6.9
SMILES | INS promoter act
Cc1cc(=O)n2[nH]c(C(=O)O)nc2n1 | 76.7*
S=c1[nH]ncn1-c1ccccn1 | 6.9
O=C(NCC1CCCO1)c1ccc(NC(=O)C2CC=CCC2C(=O)O)cc1 (stereo unspecified) | -2.6
COc1cc2c(cc1OC)C1=C(C#N)CC/C(=N\S(=O)(=O)c3cccc(Cl)c3)N1CC2 | 86.8*
COc1ccccc1CNC(=O)Cc1ccc(C)cc1 | 0.0
O=[N+]([O-])c1ccc(-n2cccc2/C=N/Nc2nc(N3CCCCC3)nc(N3CCCCC3)n2)cc1 | 0.0
O=C(CSc1ccc(-c2ccco2)nn1)Nc1ccccc1 | -75.0
COCC(C)n1c(C)cc(C(=O)CSc2nnc(Nc3ccccc3F)s2)c1C (stereo unspecified) | 5.7
Cc1cccc(N2C(=O)NC3(CCCCC3)C2=O)c1 | 77.8*
COC(=O)C1=CN(CCOC23CC4CC(CC(C4)C2)C3)C=C(C(=O)OC)C1c1ccsc1 | 0.0
O=C(/C=C/c1cccc([N+](=O)[O-])c1)NCCN1CCOCC1 | 6.8
CCOC(=O)c1ccc(NC(=O)C2CCCO2)cc1 (stereo unspecified) | 9.1
Cc1nnc(SCC(=O)N2CCCCCC2)n(N)c1=O | 0.0
CSc1nsc(NC(=O)Cc2ccccc2)n1 | 103.2*
C=C(C)Cn1c(SCC(=O)O)nnc1-c1ccc(OC)cc1 | -3.3
Cc1ccc(NC(=O)CSCC(=O)Nc2ncc3c(n2)CC(c2ccco2)CC3=O)cc1 (stereo unspecified) | 2.7
Cc1ccnc(NS(=O)(=O)c2ccc(NS(=O)(=O)c3cccs3)cc2)n1 | -5.7
COC(=O)Cn1c(=O)oc2ccc(C)cc21 | -6.7
COC(=O)C(C(=O)N1CCN(C)CC1)C1CCCCCC1 (stereo unspecified) | 431.3*
CCOC(=O)C1CCN(c2c(NCc3ccc(C(=O)NCCC(C)C)cc3)c(=O)c2=O)CC1 | 0.0
COc1ccc(S(=O)(=O)Nc2ccccc2C)cc1 | 4.2
CCN1CCN(S(=O)(=O)c2cc(C)c(OC)cc2C)CC1 | -57.1
CN1CCN(S(=O)(=O)c2ccc(N(C)CC(=O)Nc3ccc(F)cc3)nc2)CC1 | -20.0
O=C(Nc1nsc(-c2ccccc2)n1)c1cccs1 | 0.0
O=C(COC(=O)CNS(=O)(=O)c1cccc(Br)c1)NC(=O)Nc1ccc2c(c1)OCCO2 | 400.0*
SMILES | INS promoter act
CCC(=O)Nc1nc2nc(-c3ccccc3)cc(-c3ccccc3)n2n1 | 0.0
Cc1nnc(NC(=O)CSc2nnc(C)n2Cc2ccccc2)s1 | 0.0
O=C(Oc1ccccc1)c1c(Cl)cccc1P(=O)(O)O | -9.1
Cc1c(=O)n(OCc2cccc(F)c2)c2ccccc2[n+]1[O-] | 132.4*
CCCNC(=O)CN(c1ccc(F)cc1)S(=O)(=O)c1ccc2c(c1)OCCO2 | -7.1
C=C(C)CSc1nc2nc(C)c(Br)cc2[nH]1 | -79.3
CCN(C(=O)c1nn(-c2ccc(OC)cc2)c(=O)c2c1c1ccccc1n2C)c1ccc(OC)cc1 | 0.0
CCN1CCN(C(=S)Nc2ccc(Cl)cc2Cl)CC1 | 3.4
COc1cccc(NC(=O)COC(=O)c2c3c(nc4ccccc24)CCC(C)C3)c1 (stereo unspecified) | 8.3
COc1ccc(-n2nnc3c(SCC(=O)OCc4ccccc4)ncnc32)cc1 | 7.1
C/C=C/C=[N+](\[O-])C(C)/C(=N/O)c1ccc(F)cc1 (stereo unspecified) | 7.7
Cc1ccnc(SCC(=O)O)n1 | -3.2
Clc1ccc(-c2nnc3n2CCCC3)cc1 | 8.8
CCOc1ccc(NC(=O)CN(c2cccc(C(F)(F)F)c2)S(C)(=O)=O)cc1 | -6.9
Cc1ccc2c(c1)C1(SCCS1)C(=O)N2 | -8.6
Cc1csc(NC(=O)c2cccc(S(=O)(=O)N3CCCCC3)c2)n1 | 0.0
CC(=O)c1ccc(NC(=O)c2cccs2)cc1 | -3.1
COC(=O)c1ccccc1SC1CC(=O)N(c2ccccc2)C1=O (stereo unspecified) | 7.1
O=C(/C=C/c1ccc(S(=O)(=O)N2CCOCC2)cc1)NCc1ccc(Cl)cc1 | 3.6
O=Cc1ccc(OCC(=O)Nc2ccccc2-c2ccccc2)cc1 | -6.7
Cc1c(N=C2SCC(=O)N2/N=C/c2ccccc2Cl)c(=O)n(-c2ccccc2)n1C | -5.1
COc1ccc(C)cc1NC(=O)C(NC(=O)c1cc(OC)c(OC)c(OC)c1)C(C)C (stereo unspecified) | 433.3*
CCN(CC)CCn1c(N)cc(=O)[nH]c1=O | 0.0
O=C(Nc1ccccc1)O/N=C/c1ccccc1Cl | 87.1*
Cc1ccc(C=C2C(=O)c3ccccc3C2=O)s1 | 321.7*
COCCN=c1scc(-c2cc(OC)c(OC)c(OC)c2)n1/N=C/c1c(C)[nH]c2ccccc12 | 172.7
CCc1ccccc1N1C(=O)c2cccc3c(N4CCOCC4)c([N+](=O)[O-])cc(c23)C1=O | 6.7
Cc1ccnc2ccc(SC(F)(F)F)cc12 | 416.7*
